From ChEMBL document CHEMBL1155251, “Efficient synthesis of the first betulonic acid-acetylene hybrids and their hepatoprotective and anti-inflammatory activity” (2009)
Activity calls are given as the source filed them. No cut-off for these calls is given here.

Key:
Mus musculus [1] = experiment: Antiinflammatory activity against carrageenan-induced paw edema in mouse assessed as decrease in index of hind paw edema at 20 mg/kg, po administered 1 hr prior to carrageenan challenge; format: functional, organism-based; parameters: dose 20 mg/kg
Summary of the method: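 Outbred male mice (22–25 g), ad libitum food/water. Dosed orally at 20 mg/kg as aqueous-Tween suspension 1 h before carrageenan; controls got water–Tween. Killed by cervical dislocation 5 h after phlogogen; hind paws cut at ankle and weighed. Edema index = (treated − untreated paw weight)/untreated paw weight.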

Mus musculus [2] = experiment: Hepatoprotective activity against CCL4-induced hepatitis in mouse assessed as alkaline phosphatase level at 50 mg/kg, po administered 1 hr prior to CCL4 challenge (reference value: 18.27+/- 1.42 ucat/L); format: functional
Summary of the method: (§1)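 Outbred male mice (22–25 g). Acute hepatitis induced by single oral 25% CCl4 in sunflower oil. Compounds given orally as water–Tween-80 suspension 1 h before induction; controls got vehicle. At least ten animals per group. Next day, serum ALP, ALT and AST measured with standard kits; TBARS measured by an established procedure.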

Mus musculus [3] = experiment: Hepatoprotective activity against CCL4-induced hepatitis in mouse assessed as […] level at 50 mg/kg, po administered 1 hr prior to CCL4 challenge (reference value: 5.04+/- 0.72 ucat/L); format: functional; summary of the method: as §1
Mus musculus [4] = experiment: Hepatoprotective activity against CCL4-induced hepatitis in mouse assessed as aspartate amino transferase level at 50 mg/kg, po administered 1 hr prior to CCL4 challenge (reference value: 5.23+/- 0.76 ucat/L); format: functional; summary of the method: as §1
Mus musculus [5] = experiment: Hepatoprotective activity against CCL4-induced hepatitis in mouse assessed as thiobarbiturate relative substance level at 50 mg/kg, po administered 1 hr prior to CCL4 challenge (reference value: 1.63+/- 0.24 ucat/L); format: functional; summary of the method: as §1
Mus musculus [6] = experiment: Hepatoprotective activity against CCL4-induced hepatitis in mouse assessed as alkaline phosphatase level at 100 mg/kg, po administered 1 hr prior to CCL4 challenge (reference value: 18.27+/- 1.42 ucat/L); format: functional; summary of the method: as §1
Mus musculus [7] = experiment: Hepatoprotective activity against CCL4-induced hepatitis in mouse assessed as […] level at 100 mg/kg, po administered 1 hr prior to CCL4 challenge (reference value: 5.04+/- 0.72 ucat/L); format: functional; summary of the method: as §1
Mus musculus [8] = experiment: Hepatoprotective activity against CCL4-induced hepatitis in mouse assessed as aspartate amino transferase level at 100 mg/kg, po administered 1 hr prior to CCL4 challenge (reference value: 5.23+/- 0.76 ucat/L); format: functional; summary of the method: as §1
Mus musculus [9] = experiment: Hepatoprotective activity against CCL4-induced hepatitis in mouse assessed as thiobarbiturate relative substance level at 100 mg/kg, po administered 1 hr prior to CCL4 challenge (reference value: 1.63+/- 0.24 ucat/L); format: functional; summary of the method: as §1
Mus musculus [10] = experiment: Hepatoprotective activity against CCL4-induced hepatitis in mouse assessed as alkaline phosphatase level at 20 mg/kg, po administered 1 hr prior to CCL4 challenge (reference value: 18.27+/- 1.42 ucat/L); format: functional; summary of the method: as §1
Mus musculus [11] = experiment: Hepatoprotective activity against CCL4-induced hepatitis in mouse assessed as […] level at 20 mg/kg, po administered 1 hr prior to CCL4 challenge (reference value: 5.04+/- 0.72 ucat/L); format: functional; summary of the method: as §1
Mus musculus [12] = experiment: Hepatoprotective activity against CCL4-induced hepatitis in mouse assessed as aspartate amino transferase level at 20 mg/kg, po administered 1 hr prior to CCL4 challenge (reference value: 5.23+/- 0.76 ucat/L); format: functional; summary of the method: as §1
Mus musculus [13] = experiment: Hepatoprotective activity against CCL4-induced hepatitis in mouse assessed as thiobarbiturate relative substance level at 20 mg/kg, po administered 1 hr prior to CCL4 challenge (reference value: 1.63+/- 0.24 ucat/L); format: functional; summary of the method: as §1

## COc1ccc2c(c1)c(CC(=O)O)c(C)n2C(=O)c1ccc(Cl)cc1
Mus musculus [1]
  Activity: Active

## C=C(C)[C@@H]1CC[C@]2(C(=O)Nc3ccc(C#CCN4CCCCC4)cc3)CC[C@]3(C)[C@H](CC[C@@H]4[C@@]5(C)CCC(=O)C(C)(C)[C@@H]5CC[C@]43C)[C@@H]12
Mus musculus [2]
  Activity: 12.8 ucat/L
Mus musculus [3]
  Activity: 3.08 ucat/L
Mus musculus [4]
  Activity: 3.25 ucat/L
Mus musculus [5]
  Activity: 1.06 µmol/L
Mus musculus [1]
  Activity: Active

## O=C1c2c(O)cc(O)cc2O[C@H](c2ccc(O)c(O)c2)[C@H]1O [(+)-TAXIFOLIN]
Mus musculus [6]
  Activity: 11.31 ucat/L
Mus musculus [7]
  Activity: 3.63 ucat/L
Mus musculus [8]
  Activity: 3.88 ucat/L
Mus musculus [9]
  Activity: 1.42 µmol/L

## C=C(C)[C@@H]1CC[C@]2(C(=O)Nc3ccc(I)cc3)CC[C@]3(C)[C@H](CC[C@@H]4[C@@]5(C)CCC(=O)C(C)(C)[C@@H]5CC[C@]43C)[C@@H]12
Mus musculus [10]
  Activity: 10.27 ucat/L
Mus musculus [11]
  Activity: 2.75 ucat/L
Mus musculus [12]
  Activity: 3.09 ucat/L
Mus musculus [13]
  Activity: 2.03 µmol/L
Mus musculus [1]
  Activity: inactive

## C=C(C)[C@@H]1CC[C@]2(C(=O)Nc3ccc(C#CCN4CCOCC4)cc3)CC[C@]3(C)[C@H](CC[C@@H]4[C@@]5(C)CCC(=O)C(C)(C)[C@@H]5CC[C@]43C)[C@@H]12
Mus musculus [2]
  Activity: 14.28 ucat/L
Mus musculus [3]
  Activity: 3.48 ucat/L
Mus musculus [4]
  Activity: 5.25 ucat/L
Mus musculus [5]
  Activity: 3.21 µmol/L
Mus musculus [1]
  Activity: Active
